ChEMBL document CHEMBL1142136, “Contribution of target gene mutations and efflux to decreased susceptibility of Salmonella enterica serovar typhimurium to fluoroquinolones and other antimicrobials” (2007)
Converted amounts (≈) assume the structure as drawn.

Key:
Assay type in all cases: functional, Salmonella enterica subsp. enterica serovar Typhimurium
Salmonella typhimurium [1] = assay: Antimicrobial activity against Salmonella enterica serovar Typhimurium CS3 tolC::Kan with GyrA S83F, D87N, parC S80I mutation
Procedure, shortened: (§1)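 MICs measured by broth microdilution on the Sensititre automated system and interpreted by CLSI broth microdilution standards. Ciprofloxacin was also tested by agar dilution, widening the range to 0.0075–128 μg/ml. Quality control strains were E. coli ATCC 25922 and 35218, E. faecalis ATCC 29212, S. aureus ATCC 29213 and P. aeruginosa ATCC 27853.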

Salmonella typhimurium [2] = assay: Antimicrobial activity against Salmonella enterica serovar Typhimurium CHS14 gyrA+ with GyrA D87G mutation; procedure, shortened: as §1
Salmonella typhimurium [3] = assay: Antimicrobial activity against Salmonella enterica serovar Typhimurium CS1 tolC::Kan with GyrA S83F, D87N, ParC S80I mutation; procedure, shortened: as §1
Salmonella typhimurium [4] = assay: Antimicrobial activity against Salmonella enterica serovar Typhimurium CS1 acrAB::Kan with GyrA S83F, D87N, ParC S80I mutation; procedure, shortened: as §1
Salmonella typhimurium [5] = assay: Antimicrobial activity against Salmonella enterica serovar Typhimurium S21; procedure, shortened: as §1
Salmonella typhimurium [6] = assay: Antimicrobial activity against Salmonella enterica serovar Typhimurium CHS14 acrAB::Kan with GyrA D87G mutation; procedure, shortened: as §1
Salmonella typhimurium [7] = assay: Antimicrobial activity against Salmonella enterica serovar Typhimurium CHS38 with GyrA D87G mutation; procedure, shortened: as §1
Salmonella typhimurium [8] = assay: Antimicrobial activity against Salmonella enterica serovar Typhimurium CHS38 tolC::Kan with GyrA D87G mutation; procedure, shortened: as §1
Salmonella typhimurium [9] = assay: Antimicrobial activity against Salmonella enterica serovar Typhimurium S21 acrAB::Kan
Procedure, shortened: (§2)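 MICs by automated broth microdilution panels, interpreted to CLSI broth microdilution standards. Ciprofloxacin additionally tested by agar dilution across 0.0075 to 128 μg/ml. Quality control strains: E. coli ATCC 25922 and 35218, Enterococcus faecalis ATCC 29212, S. aureus ATCC 29213, P. aeruginosa ATCC 27853. Test strains are kanamycin-marked deletion mutants of ground-beef isolate S21.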

Salmonella typhimurium [10] = assay: Antimicrobial activity against Salmonella enterica serovar Typhimurium CS9 with GyrA S83F, D87N, ParC S80I mutation; procedure, shortened: as §1
Salmonella typhimurium [11] = assay: Antimicrobial activity against Salmonella enterica serovar Typhimurium CS9 acrAB::Kan with GyrA S83F, D87N, ParC S80I mutation; procedure, shortened: as §1
Salmonella typhimurium [12] = assay: Antimicrobial activity against Salmonella enterica serovar Typhimurium CHS18 gyrA+ with GyrA S38F mutation; procedure, shortened: as §1
Salmonella typhimurium [13] = assay: Antimicrobial activity against Salmonella enterica serovar Typhimurium CHS18 with GyrA S38F mutation; procedure, shortened: as §1
Salmonella typhimurium [14] = assay: Antimicrobial activity against Salmonella enterica serovar Typhimurium CS3 with GyrA S83F, D87N, ParC S80I mutation; procedure, shortened: as §1
Salmonella typhimurium [15] = assay: Antimicrobial activity against Salmonella enterica serovar Typhimurium CS3 acrAB::Kan with GyrA S83F, D87N, ParC S80I mutation; procedure, shortened: as §1
Salmonella typhimurium [16] = assay: Antimicrobial activity against Salmonella enterica serovar Typhimurium CHS14 with GyrA D87G mutation; procedure, shortened: as §1
Salmonella typhimurium [17] = assay: Antimicrobial activity against Salmonella enterica serovar Typhimurium CHS38 acrAB::Kan with GyrA D87G mutation; procedure, shortened: as §1
Salmonella typhimurium [18] = assay: Antimicrobial activity against Salmonella enterica serovar Typhimurium CHS14 tolC::Kan with GyrA D87G mutant; procedure, shortened: as §1
Salmonella typhimurium [19] = assay: Antimicrobial activity against Salmonella enterica serovar Typhimurium CHS18 acrAB::Kan with GyrA S38F mutation; procedure, shortened: as §1
Salmonella typhimurium [20] = assay: Antimicrobial activity against Salmonella enterica serovar Typhimurium CS9 tolC::Kan with GyrA S83F, D87N, ParC S80I mutation; procedure, shortened: as §1
Salmonella typhimurium [21] = assay: Antimicrobial activity against Salmonella enterica serovar Typhimurium CS1 gyrA+ with GyrA S83F, D87N, ParC S80I mutation; procedure, shortened: as §1
Salmonella typhimurium [22] = assay: Antimicrobial activity against Salmonella enterica serovar Typhimurium CS1 with GyrA S83F, D87N, ParC S80I mutation; procedure, shortened: as §1
Salmonella typhimurium [23] = assay: Antimicrobial activity against Salmonella enterica serovar Typhimurium S21-1 gyrA+; procedure, shortened: as §1
Salmonella typhimurium [24] = assay: Antimicrobial activity against Salmonella enterica serovar Typhimurium S21 gyrA+; procedure, shortened: as §1
Salmonella typhimurium [25] = assay: Antimicrobial activity against Salmonella enterica serovar Typhimurium CHS18 tolC::Kan with GyrA S38F mutation; procedure, shortened: as §1
Salmonella typhimurium [26] = assay: Antimicrobial activity against Salmonella enterica serovar Typhimurium CS3 gyrA+ with GyrA S83F, D87N, ParC S80I mutation; procedure, shortened: as §1
Salmonella typhimurium [27] = assay: Antimicrobial activity against Salmonella enterica serovar Typhimurium CHS38 gyrA+ with GyrA D87G mutation; procedure, shortened: as §1
Salmonella typhimurium [28] = assay: Antimicrobial activity against Salmonella enterica serovar Typhimurium S21-4 acrAB::Kan with GyrA S83F, ParC S80I mutation; procedure, shortened: as §1
Salmonella typhimurium [29] = assay: Antimicrobial activity against Salmonella enterica serovar Typhimurium S21 tolC::Kan; procedure, shortened: as §2
Salmonella typhimurium [30] = assay: Antimicrobial activity against Salmonella enterica serovar Typhimurium CS9 gyrA+ with GyrA S83F, D87N, ParC S80I mutation; procedure, shortened: as §1
Salmonella typhimurium [31] = assay: Antimicrobial activity against Salmonella enterica serovar Typhimurium S21-1 GyrA S83F mutant; procedure, shortened: as §1
Salmonella typhimurium [32] = assay: Antimicrobial activity against Salmonella enterica serovar Typhimurium S21-3 gyrA+ with ParC S80I mutation; procedure, shortened: as §1
Salmonella typhimurium [33] = assay: Antimicrobial activity against Salmonella enterica serovar Typhimurium S21-4 gyrA+ with ParC S80I mutation; procedure, shortened: as §1
Salmonella typhimurium [34] = assay: Antimicrobial activity against Salmonella enterica serovar Typhimurium S21-2 with GyrA S83F, ParC S80I mutation; procedure, shortened: as §1
Salmonella typhimurium [35] = assay: Antimicrobial activity against Salmonella enterica serovar Typhimurium S21-2 gyrA+ with ParC S80I mutation; procedure, shortened: as §1
Salmonella typhimurium [36] = assay: Antimicrobial activity against Salmonella enterica serovar Typhimurium S21-4 with GyrA S83F, ParC S80I mutation; procedure, shortened: as §1
Salmonella typhimurium [37] = assay: Antimicrobial activity against Salmonella enterica serovar Typhimurium S21-3 with GyrA S83F, ParC S80I mutation; procedure, shortened: as §1

Row | SMILES | MIC (Salmonella typhimurium [1]) | MIC (Salmonella typhimurium [2]) | MIC (Salmonella typhimurium [3]) | MIC (Salmonella typhimurium [4]) | MIC (Salmonella typhimurium [5]) | MIC (Salmonella typhimurium [6]) | MIC (Salmonella typhimurium [7]) | MIC (Salmonella typhimurium [8]) | MIC (Salmonella typhimurium [9]) | MIC (Salmonella typhimurium [10]) | MIC (Salmonella typhimurium [11]) | MIC (Salmonella typhimurium [12]) | MIC (Salmonella typhimurium [13]) | MIC (Salmonella typhimurium [14]) | MIC (Salmonella typhimurium [15]) | MIC (Salmonella typhimurium [16]) | MIC (Salmonella typhimurium [17]) | MIC (Salmonella typhimurium [18]) | MIC (Salmonella typhimurium [19]) | MIC (Salmonella typhimurium [20]) | other results
1 | NC[C@H]1O[C@H](O[C@H]2[C@H](O)[C@@H](O[C@H]3O[C@H](CO)[C@@H](O)[C@H](N)[C@H]3O)[C@H](N)C[C@@H]2N)[C@H](O)[C@@H](O)[C@@H]1O [KANAMYCIN] | > 64 µg/mL | > 64 µg/mL | > 64 µg/mL | > 64 µg/mL | < 8 µg/mL | > 64 µg/mL | 8 µg/mL (≈ 16.5 µM) | > 64 µg/mL | > 64 µg/mL | < 8 µg/mL | > 64 µg/mL | > 64 µg/mL | 8 µg/mL (≈ 16.5 µM) | < 8 µg/mL | > 64 µg/mL | < 8 µg/mL | > 64 µg/mL | > 64 µg/mL | > 64 µg/mL | > 64 µg/mL | MIC (Salmonella typhimurium [21]): > 64 µg/mL; MIC (Salmonella typhimurium [22]): < 8 µg/mL; MIC (Salmonella typhimurium [23]): < 8 µg/mL; MIC (Salmonella typhimurium [24]): < 8 µg/mL; MIC (Salmonella typhimurium [25]): > 64 µg/mL; MIC (Salmonella typhimurium [26]): > 64 µg/mL; MIC (Salmonella typhimurium [27]): > 64 µg/mL; MIC (Salmonella typhimurium [28]): > 64 µg/mL; MIC (Salmonella typhimurium [29]): > 64 µg/mL; MIC (Salmonella typhimurium [30]): > 64 µg/mL
2 | CO/N=C(\C(=O)N[C@@H]1C(=O)N2C(C(=O)O)=C(CSC(=O)c3ccco3)CS[C@H]12)c1csc(N)n1 [CEFTIOFUR] | 0.5 µg/mL (≈ 0.955 µM) | 1 µg/mL (≈ 1.91 µM) | 0.5 µg/mL (≈ 0.955 µM) | 0.5 µg/mL (≈ 0.955 µM) | 0.5 µg/mL (≈ 0.955 µM) | < 0.12 µg/mL | 0.5 µg/mL (≈ 0.955 µM) | 0.12 µg/mL (≈ 0.229 µM) | < 0.12 µg/mL | 1 µg/mL (≈ 1.91 µM) | 0.5 µg/mL (≈ 0.955 µM) | 1 µg/mL (≈ 1.91 µM) | 1 µg/mL (≈ 1.91 µM) | 1 µg/mL (≈ 1.91 µM) | 0.5 µg/mL (≈ 0.955 µM) | 1 µg/mL (≈ 1.91 µM) | 0.12 µg/mL (≈ 0.229 µM) | < 0.12 µg/mL | 0.12 µg/mL (≈ 0.229 µM) | 0.5 µg/mL (≈ 0.955 µM) | MIC (Salmonella typhimurium [31]): 0.5 µg/mL (≈ 0.955 µM); MIC (Salmonella typhimurium [32]): 4 µg/mL (≈ 7.64 µM); MIC (Salmonella typhimurium [21]): 1 µg/mL (≈ 1.91 µM); MIC (Salmonella typhimurium [22]): 1 µg/mL (≈ 1.91 µM); MIC (Salmonella typhimurium [23]): 0.5 µg/mL (≈ 0.955 µM); MIC (Salmonella typhimurium [33]): 4 µg/mL (≈ 7.64 µM); MIC (Salmonella typhimurium [24]): 0.5 µg/mL (≈ 0.955 µM); MIC (Salmonella typhimurium [34]): 4 µg/mL (≈ 7.64 µM); MIC (Salmonella typhimurium [25]): 0.12 µg/mL (≈ 0.229 µM); MIC (Salmonella typhimurium [26]): 1 µg/mL (≈ 1.91 µM); MIC (Salmonella typhimurium [35]): 4 µg/mL (≈ 7.64 µM); MIC (Salmonella typhimurium [36]): 4 µg/mL (≈ 7.64 µM); MIC (Salmonella typhimurium [27]): 0.5 µg/mL (≈ 0.955 µM); MIC (Salmonella typhimurium [37]): 4 µg/mL (≈ 7.64 µM); MIC (Salmonella typhimurium [29]): < 0.12 µg/mL; MIC (Salmonella typhimurium [30]): 1 µg/mL (≈ 1.91 µM)
